Measured values taken from ChEMBL document CHEMBL4765366, “Targeting fungal virulence factor by small molecules: Structure-based discovery of novel secreted aspartic protease 2 (SAP2) inhibitors” (Eur J Med Chem, 2020).
Active and inactive are the calls of the source. The rule behind the calls is not given here.

Key:
[1] = tested on: Candida albicans; assay: Downregulation of EFG1 in azole resistant Candida albicans 0304103 at 64 ug/ml by qRT-PCR analysis; type: functional; details: dose 64.0 µg/ml
[2] = tested on: Candida albicans; assay: Antifungal activity against azole resistant Candida albicans 0304103 infected in ICR mouse assessed as reduction in fungal burden in kidney at 10 mg/kg, ip administered for 4 days; type: functional, organism-based; details: time 4.0 day
Method in brief: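 Female ICR mice (20–25 g) were immunosuppressed with cyclophosphamide, 100 mg/kg ip in saline. After 24 h they were infected iv with 0.2 mL of 1×10^5 CFU/mL cells. Starting 24 h after infection, mice (4 per group) received the drug ip once daily for four days; controls received saline or fluconazole 10 mg/kg. Kidneys were homogenized and plated on YPD at 30°C for log10 CFU.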

[3] = tested on: Candida albicans; assay: Inhibition of hyphal formation in azole sensitive Candida albicans SC5314 at 4 to 32 ug/ml incubated for 3 hrs by microscopic imaging analysis; type: functional, organism-based; details: dose 4-32 µg/ml
Method in brief: (§1)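 Yeast cells (1.0 × 10^5 CFU/mL) were exposed to a range of compound concentrations, with fluconazole as the positive drug. Plates were incubated at 37°C for 3 h (C. albicans 0304103 and SC5314) or 7 h (C. tropicalis 10186). Hyphal growth was then observed and photographed by microscopy.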

[4] = tested on: Candida tropicalis; assay: Antibiofilm activity against azole resistant Candida tropicalis 10186 assessed as inhibition of biofilm formation at 64 ug/ml incubated for 24 hrs by XTT-dye based assay relative to control; type: functional
Method in brief: (§2)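 Cell suspensions (1.0 × 10^5 CFU/mL) were adhered for 90 min at 37°C, then rinsed three times with PBS. Compounds were added at a range of concentrations from 2 mg/mL DMSO stocks, with fluconazole as the positive control. Plates were cultured 24 h at 37°C, and biofilm was measured semi-quantitatively by XTT reduction.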

[5] = tested on: Candida albicans; assay: Antibiofilm activity against azole resistant Candida albicans 0304103 assessed as inhibition of biofilm formation at 32 ug/ml in presence of fluconazole incubated for 24 hrs by XTT-dye based assay relative to control; type: functional
[6] = Inhibition of recombinant Candida albicans SAP2 using Dabcyl-Arg-Lys-Pro-Ala-Leu-Phe-Phe-Arg-Leu-Glu (EDANS)-Arg-OH as substrate incubated for 30 mins followed by substrate addition and measured after 30 mins by spectrophotometry
[7] = tested on: Candida albicans; assay: Upregulation of TEC1 in azole resistant Candida albicans 0304103 at 64 ug/ml by qRT-PCR analysis; type: functional; details: dose 64.0 µg/ml
[8] = tested on: Candida tropicalis; assay: Antibiofilm activity against azole resistant Candida tropicalis 10186 assessed as inhibition of biofilm formation incubated for 24 hrs by XTT-dye based assay; type: functional, organism-based; details: dose 4-64 µg/ml; method in brief: as §2
[9] = tested on: Candida albicans; assay: Inhibition of hyphal formation in azole resistant Candida albicans 0304103 at 4 to 32 ug/ml incubated for 3 hrs by microscopic imaging analysis; type: functional, organism-based; details: dose 4-32 µg/ml; method in brief: as §1
[10] = tested on: Candida albicans; assay: Upregulation of CPH1 in azole resistant Candida albicans 0304103 at 64 ug/ml by qRT-PCR analysis; type: functional; details: dose 64.0 µg/ml
[11] = tested on: Candida albicans; assay: Inhibition of hyphal formation in azole resistant Candida albicans 0304103 at 128 ug/ml incubated for 3 hrs by microscopic imaging analysis; type: functional; method in brief: as §1
[12] = tested on: Candida albicans; assay: Antibiofilm activity against azole resistant Candida albicans 0304103 assessed as inhibition of biofilm formation incubated for 24 hrs by XTT-dye based assay; type: functional, organism-based; details: dose 4-64 µg/ml; method in brief: as §2
[13] = tested on: Candida albicans; assay: Antibiofilm activity against azole resistant Candida albicans 0304103 assessed as inhibition of biofilm formation at 0.5 ug/ml in presence of fluconazole incubated for 24 hrs by XTT-dye based assay; type: functional, organism-based; details: dose 0.5 µg/ml
[14] = tested on: Candida albicans; assay: Downregulation of ECE2 in azole resistant Candida albicans 0304103 at 64 ug/ml by qRT-PCR analysis; type: functional; details: dose 64.0 µg/ml
[15] = tested on: Candida albicans; assay: Downregulation of ALS3 in azole resistant Candida albicans 0304103 at 64 ug/ml by qRT-PCR analysis; type: functional; details: dose 64.0 µg/ml
[16] = tested on: Candida albicans; assay: Inhibition of hyphal formation in azole sensitive Candida albicans SC5314 at 128 ug/ml incubated for 3 hrs by microscopic imaging analysis; type: functional; method in brief: as §1
[17] = tested on: Candida tropicalis; assay: Inhibition of hyphal formation in azole resistant Candida tropicalis 10186 at 64 ug/ml incubated for 7 hrs by microscopic imaging analysis; type: functional; method in brief: as §1
[18] = tested on: Candida tropicalis; assay: Inhibition of hyphal formation in azole resistant Candida tropicalis 10186 at 4 to 16 ug/ml incubated for 7 hrs by microscopic imaging analysis; type: functional, organism-based; details: dose 4-16 µg/ml; method in brief: as §1
[19] = tested on: Candida albicans; assay: Inhibition of recombinant Candida albicans SAP2 at 100 uM using Dabcyl-Arg-Lys-Pro-Ala-Leu-Phe-Phe-Arg-Leu-Glu (EDANS)-Arg-OH as substrate incubated for 30 mins followed by substrate addition and measured after 30 mins by spectrophotometry relative to control; details: time 60.0 min
Method in brief: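 FRET assay with purified expressed C. albicans SAP2 in 50 mM sodium citrate, 50 mM NaCl, pH 4.5. Compound (diluted in DMSO) was preincubated with enzyme 30 min before adding the Dabcyl/EDANS peptide substrate (18.75 μM solution in DMSO). Reaction ran 30 min at 30 °C, then fluorescence was read at ex 340, em 485 nm. Pepstatin A was the positive control.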

[20] = tested on: Candida albicans; assay: Downregulation of SAP2 in azole resistant Candida albicans 0304103 at 64 ug/ml by qRT-PCR analysis; type: functional; details: dose 64.0 µg/ml

Question: Which Activity [1] does the source give for `Cc1ccc(CN2C(=O)/C(=C/c3ccc(OCC(=O)O)cc3OCC(=O)O)c3ccc(-c4ccc(C)cc4)cc32)cc1` here?
Answer: Active

Question: And the Activity [2]?
Answer: Active

Question: What about the inhibition [3] of the same compound?
Answer: inactive

Question: And the inhibition at 64 µg/mL [4]?
Answer: > 50%

Question: And the inhibition at 32 µg/mL [5]?
Answer: 90%

Question: What about the IC50 [6] of the same compound?
Answer: 0.92 µM

Question: What about the Activity [7] of the same compound?
Answer: Active

Question: What about the inhibition [8] of the same compound?
Answer: Dose-dependent effect

Question: What about the inhibition [9] of the same compound?
Answer: inactive

Question: What about the Activity [10] of the same compound?
Answer: Active

Question: And the inhibition at 128 µg/mL [11]?
Answer: 100%

Question: What about the inhibition [12] of the same compound?
Answer: Dose-dependent effect

Question: And the inhibition [13]?
Answer: Active

Question: And the Activity [14]?
Answer: Active

Question: What about the Activity [15] of the same compound?
Answer: Active

Question: What about the inhibition at 128 µg/mL [16] of the same compound?
Answer: 100%

Question: What about the inhibition at 64 µg/mL [17] of the same compound?
Answer: 100%

Question: What about the inhibition [18] of the same compound?
Answer: Active

Question: And the inhibition [19]?
Answer: 100%

Question: And the Activity [20]?
Answer: Active
